Active and inactive are the calls of the source. The calls are words filed in the database; no cut-off is given here.
Legend:
[1] = Antiproliferative activity against human JJN-3 cells after 3 days by MTT assay; assay type: functional, cell-based; settings: JJN-3, 72 h
Summary of the method: (§1)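 Cells at >90% viability seeded at 2×10³ cells/well in fresh growth medium with 10-point serial dilutions of compound; 3-day incubation; viability by MTT, relative to untreated cells; each point in at least triplicate; IC50 from dose–response. HO15.19-wt-Myc are myc−/− rat fibroblasts with c-Myc restored by stable retroviral transduction.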

[2] = tested on: HeLa; assay: Antiproliferative activity against human HeLa cells after 3 days by MTT assay; assay type: functional, cell-based; settings: 72 h; summary of the method: as §1
[3] = Antiproliferative activity against human INA-6 cells after 3 days by MTT assay; assay type: functional, cell-based; settings: INA-6, 72 h; summary of the method: as §1
[4] = Cell cycle arrest in human HL60 cells assessed as accumulation at G2/M phase at 10 uM after 24 hrs by propidium iodide staining-based flow cytometric analysis (reference value: 10.3%); assay type: functional; settings: HL-60
[5] = molecular target: T1, c-Myc/Max (Homo sapiens, UniProt P01106+P61244); assay: Disruption of human recombinant c-Myc-Max/DNA (unknown origin) binding assessed as complex level by electrophoretic mobility shift assay relative to control; assay type: protein-complex assay
Summary of the method: (§2)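 Recombinant c-Myc 353–437 bHLH-ZIP with full-length Max(S), or Max(L) alone, from E. coli (His₆ removed by TEV), each 30 nM, with 30 nM HEX-labelled double-stranded oligonucleotide bearing a c-Myc site; buffer 1× PBS pH 7.3, 1 mM EDTA, 0.1% NP40, 5% glycerol, 1 mM DTT, 400 µg/mL BSA; complex level relative to DMSO control; three independent EMSAs.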

[6] = Antiproliferative activity against human ANBL-6 cells after 3 days by MTT assay; assay type: functional, cell-based; settings: ANBL-6, 72 h; summary of the method: as §1
[7] = molecular target: T1, c-Myc/Max; assay: Inhibition of heterodimerization of human recombinant His-tagged c-Myc-Max(S) compound treated for 20 mins with c-Myc and followed by added Max(S) at 3.1 to 50 uM after 30 mins by SPR analysis in presence of biotinylated E-box-containing oligonucleotides; assay type: protein-complex assay
[8] = Cell cycle arrest in human HL60 cells assessed as accumulation at G2/M phase at 15 uM after 24 hrs by propidium iodide staining-based flow cytometric analysis (reference value: 10.3%); assay type: functional; settings: HL-60
[9] = molecular target: T1, c-Myc/Max; assay: Binding affinity to human recombinant 15N labeled c-Myc-Max(S) heterodimer assessed as chemical shift up to 100 uM by NMR spectroscopy; assay type: protein-complex assay
[10] = tested on: HEK293; assay: Antiproliferative activity against human HEK293 cells after 3 days by MTT assay; assay type: functional, cell-based; settings: HEK293, 72 h; summary of the method: as §1
[11] = molecular target: T1, c-Myc/Max; assay: Disruption of human recombinant c-Myc-Max(S)/DNA (unknown origin) binding assessed as complex level at 100 uM by electrophoretic mobility shift assay relative to control; assay type: protein-complex assay; summary of the method: as §2
[12] = tested on: Daudi; assay: Antiproliferative activity against c-Myc-overexpressing human Daudi cells after 3 days by MTT assay; assay type: functional, cell-based; settings: 72 h; summary of the method: as §1
[13] = molecular target: Nuclear factor NF-kappa-B complex (Homo sapiens) (UniProt Q00653+P19838+Q04206); assay: Inhibition of NFkappaB binding site (unknown origin) expressed in human HeLa cells assessed as inhibition of luciferase after 6 hrs; assay type: cell-based
Summary of the method: (§3)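 HeLa cells stably carrying a labile luciferase under a minimal promoter with triplicated c-Myc or NF-κB sites, methotrexate-amplified; 10⁶ cells seeded, next day compound for 6 h; lysates assayed in triplicate, normalised to protein, background (mutant-site line) subtracted, expressed relative to untreated cells (100%); mean ± 1 standard error.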

[14] = Antiproliferative activity against human IH-1 cells after 3 days by MTT assay; assay type: functional, cell-based; settings: IH-1, 72 h; summary of the method: as §1
[15] = molecular target: Protein max (Homo sapiens) (UniProt P61244); assay: Binding affinity to human recombinant 15N labeled Max(S) homodimer assessed as chemical shift up to 100 uM by NMR spectroscopy
[16] = Cell cycle arrest in human HL60 cells assessed as accumulation at S phase at 15 uM after 24 hrs by propidium iodide staining-based flow cytometric analysis (reference value: 58.4%); assay type: functional; settings: HL-60
[17] = molecular target: T1, c-Myc/Max; assay: Inhibition of human recombinant His-tagged c-Myc-Max(S) heterodimer binding to DNA at 3.1 to 50 uM after 30 mins by SPR analysis in presence of biotinylated E-box-containing oligonucleotides; assay type: protein-complex assay
[18] = Cell cycle arrest in human HL60 cells assessed as accumulation at G0/G1 phase at 15 uM after 24 hrs by propidium iodide staining-based flow cytometric analysis (reference value: 31.2%); assay type: functional; settings: HL-60
[19] = Antiproliferative activity against rat HO15.19-wt-Myc cells after 3 days by MTT assay; assay type: functional, cell-based; settings: HO15.19, 72 h; summary of the method: as §1
[20] = Antiproliferative activity against human U266 cells after 3 days by MTT assay; assay type: functional, cell-based; settings: U-266, 72 h; summary of the method: as §1
[21] = molecular target: T1, c-Myc/Max; assay: Induction of dissociation of […]-Max in human HL60 cells at 10 to 30 uM after 6 hrs by Co-immunoprecipitation (Co-IP) assay; assay type: cell-based; settings: HL-60
Summary of the method: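 About 5×10⁶ HL60 cells exposed 6 h to compound or DMSO; lysed in IP buffer; 300 µg cleared lysate immunoprecipitated overnight at 4 °C with anti-Max (1:200) and protein G-Sepharose; 10% SDS-PAGE, immunoblot with anti-c-Myc 9E10 (1:1000); input lysate kept for comparison.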

[22] = Cell cycle arrest in human HL60 cells assessed as accumulation at G0/G1 phase at 10 uM after 24 hrs by propidium iodide staining-based flow cytometric analysis (reference value: 31.2%); assay type: functional; settings: HL-60
[23] = Antiproliferative activity against human H460 cells after 3 days by MTT assay; assay type: functional, cell-based; settings: NCI-H460, 72 h; summary of the method: as §1
[24] = molecular target: Myc proto-oncogene protein (Homo sapiens) (UniProt P01106); assay: Inhibition of wild type c-Myc binding site (unknown origin) expressed in human HeLa cells assessed as inhibition of luciferase after 6 hrs; assay type: cell-based; summary of the method: as §3
[25] = Cell cycle arrest in human HL60 cells assessed as accumulation at S phase at 10 uM after 24 hrs by propidium iodide staining-based flow cytometric analysis (reference value: 58.4%); assay type: functional; settings: HL-60
[26] = Antiproliferative activity against human KJON cells after 3 days by MTT assay; assay type: functional, cell-based; settings: 72 h; summary of the method: as §1
[27] = tested on: NCI-H460; assay: Induction of neutral lipid accumulation in human H460 cells assessed as ratio of mean florescent intensity of compound treated to control cells at 40 uM after 48 hrs by flow cytometry; assay type: functional
Summary of the method: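 Sub-confluent H460 cells given compound 48 h; trypsinised, washed, stained 30 min at ambient temperature with BODIPY […]/503 (stock 50 µg/ml, 0.9 ml added to 0.1 ml cells); flow cytometry of ≥10⁴ events; mean fluorescence of treated over untreated cells; biological triplicates, ± one standard error.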

[28] = molecular target: T1, c-Myc/Max; settings: 6.3 to 50 uM
[29] = molecular target: T1, c-Myc/Max; settings: 6.3 to 50 uM; remark: listed apart in the source

T1 sequence (P01106 whole entry): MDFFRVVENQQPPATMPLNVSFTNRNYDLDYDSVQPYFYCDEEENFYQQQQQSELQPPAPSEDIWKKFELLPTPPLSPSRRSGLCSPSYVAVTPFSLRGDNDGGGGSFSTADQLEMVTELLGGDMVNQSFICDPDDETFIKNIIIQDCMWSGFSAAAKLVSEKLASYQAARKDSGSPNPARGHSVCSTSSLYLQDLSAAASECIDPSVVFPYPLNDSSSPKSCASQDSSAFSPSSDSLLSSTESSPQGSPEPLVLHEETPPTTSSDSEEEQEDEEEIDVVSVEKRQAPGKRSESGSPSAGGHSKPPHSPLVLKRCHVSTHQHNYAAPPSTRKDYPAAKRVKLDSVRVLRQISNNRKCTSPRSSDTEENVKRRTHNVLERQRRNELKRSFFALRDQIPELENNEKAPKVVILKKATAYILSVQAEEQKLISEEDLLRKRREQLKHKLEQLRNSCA
T1 sequence (P61244 whole entry): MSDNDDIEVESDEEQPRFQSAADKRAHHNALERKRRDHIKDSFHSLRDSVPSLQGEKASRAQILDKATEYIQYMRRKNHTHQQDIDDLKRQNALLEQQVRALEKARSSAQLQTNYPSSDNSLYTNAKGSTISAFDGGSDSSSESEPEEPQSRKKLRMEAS
Chain of Protein max (Homo sapiens) (P61244 whole entry): as above
Chain of Nuclear factor NF-kappa-B complex (Homo sapiens) (P19838 whole entry, looked up): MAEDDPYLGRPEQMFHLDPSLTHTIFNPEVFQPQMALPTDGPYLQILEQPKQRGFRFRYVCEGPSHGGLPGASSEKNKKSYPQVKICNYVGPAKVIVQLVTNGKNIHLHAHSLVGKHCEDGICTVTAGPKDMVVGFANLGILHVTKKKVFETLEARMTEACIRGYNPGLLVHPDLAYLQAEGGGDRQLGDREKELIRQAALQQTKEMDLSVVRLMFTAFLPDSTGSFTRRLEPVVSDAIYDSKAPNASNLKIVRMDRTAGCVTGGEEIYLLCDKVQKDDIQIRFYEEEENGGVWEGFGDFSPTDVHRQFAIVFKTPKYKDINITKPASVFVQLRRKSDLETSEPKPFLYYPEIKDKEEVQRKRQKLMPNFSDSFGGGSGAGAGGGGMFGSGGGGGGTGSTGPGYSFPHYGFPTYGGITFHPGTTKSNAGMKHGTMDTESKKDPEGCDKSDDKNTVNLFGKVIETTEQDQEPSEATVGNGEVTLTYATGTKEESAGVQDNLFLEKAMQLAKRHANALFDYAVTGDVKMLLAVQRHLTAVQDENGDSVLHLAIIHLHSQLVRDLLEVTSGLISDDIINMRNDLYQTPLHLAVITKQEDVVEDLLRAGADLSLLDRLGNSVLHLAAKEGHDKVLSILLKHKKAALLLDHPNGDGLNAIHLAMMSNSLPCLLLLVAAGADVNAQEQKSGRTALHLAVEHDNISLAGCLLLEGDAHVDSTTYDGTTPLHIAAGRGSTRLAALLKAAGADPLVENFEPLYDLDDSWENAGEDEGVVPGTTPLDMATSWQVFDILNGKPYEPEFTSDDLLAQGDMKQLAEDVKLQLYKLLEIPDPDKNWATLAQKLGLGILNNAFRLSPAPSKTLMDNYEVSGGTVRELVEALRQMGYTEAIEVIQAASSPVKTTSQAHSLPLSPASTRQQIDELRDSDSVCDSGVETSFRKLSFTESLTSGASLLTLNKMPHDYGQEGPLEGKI
Chain of Nuclear factor NF-kappa-B complex (Homo sapiens) (Q00653 whole entry, looked up): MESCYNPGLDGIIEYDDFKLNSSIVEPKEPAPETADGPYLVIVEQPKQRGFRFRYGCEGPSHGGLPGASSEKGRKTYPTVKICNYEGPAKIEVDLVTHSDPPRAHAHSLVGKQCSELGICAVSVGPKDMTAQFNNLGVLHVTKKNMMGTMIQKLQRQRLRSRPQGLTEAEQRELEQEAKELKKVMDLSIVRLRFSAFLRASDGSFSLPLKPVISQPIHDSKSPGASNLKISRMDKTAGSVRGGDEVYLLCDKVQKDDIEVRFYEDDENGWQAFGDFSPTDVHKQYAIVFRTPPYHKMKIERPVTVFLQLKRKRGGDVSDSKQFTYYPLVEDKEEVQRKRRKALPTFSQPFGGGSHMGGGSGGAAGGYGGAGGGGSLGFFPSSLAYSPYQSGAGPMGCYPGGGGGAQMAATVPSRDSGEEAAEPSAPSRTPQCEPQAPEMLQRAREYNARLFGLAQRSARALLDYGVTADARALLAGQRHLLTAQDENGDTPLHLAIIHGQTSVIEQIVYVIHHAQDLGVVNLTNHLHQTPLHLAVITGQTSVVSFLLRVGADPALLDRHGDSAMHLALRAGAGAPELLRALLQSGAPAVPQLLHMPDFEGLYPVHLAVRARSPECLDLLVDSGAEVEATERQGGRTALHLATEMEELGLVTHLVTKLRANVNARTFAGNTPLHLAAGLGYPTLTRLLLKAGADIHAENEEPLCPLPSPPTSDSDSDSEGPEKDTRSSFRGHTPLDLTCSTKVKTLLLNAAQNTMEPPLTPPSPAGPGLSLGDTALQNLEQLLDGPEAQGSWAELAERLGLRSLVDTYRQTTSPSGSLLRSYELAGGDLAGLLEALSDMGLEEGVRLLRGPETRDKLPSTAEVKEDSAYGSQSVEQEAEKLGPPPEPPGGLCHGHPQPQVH
Chain of Nuclear factor NF-kappa-B complex (Homo sapiens) (Q04206 whole entry, looked up): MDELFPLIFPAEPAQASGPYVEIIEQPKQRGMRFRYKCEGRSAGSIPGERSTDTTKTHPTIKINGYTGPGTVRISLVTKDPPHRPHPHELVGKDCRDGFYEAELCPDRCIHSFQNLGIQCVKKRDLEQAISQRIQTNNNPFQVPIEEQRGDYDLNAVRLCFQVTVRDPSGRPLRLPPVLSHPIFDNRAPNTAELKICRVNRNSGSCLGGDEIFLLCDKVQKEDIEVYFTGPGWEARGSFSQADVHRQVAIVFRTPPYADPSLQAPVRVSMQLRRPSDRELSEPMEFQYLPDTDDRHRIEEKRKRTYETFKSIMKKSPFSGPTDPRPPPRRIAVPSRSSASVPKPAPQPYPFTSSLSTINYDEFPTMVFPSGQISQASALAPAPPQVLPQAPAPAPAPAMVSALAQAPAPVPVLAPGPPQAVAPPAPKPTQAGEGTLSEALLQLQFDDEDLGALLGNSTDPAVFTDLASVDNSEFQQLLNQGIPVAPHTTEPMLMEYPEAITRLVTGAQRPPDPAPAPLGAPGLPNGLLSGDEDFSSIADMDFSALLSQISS
Chain of Myc proto-oncogene protein (Homo sapiens) (P01106 whole entry): as the sequence (P01106 whole entry) above

## CC(C)COc1cc(C(=O)O)ccc1NC(=O)c1ccc([N+](=O)[O-])c(OCc2cccc3ccccc23)c1
[1]
  IC50: 15.7 µM
[2]
  IC50: 10.8 µM
[3]
  IC50: 18.1 µM
[4]
  Activity: 0.77%
[5]
  IC50: 11.6 µM
[6]
  IC50: 35.6 µM
[7]
  inhibition: Active
[8]
  Activity: 5.64%
[9]
  Kd: 13 µM
[10]
  IC50: 10.4 µM
[11]
  Activity: 0%
[12]
  IC50: 9.5 µM
[13]
  inhibition: inactive
[14]
  IC50: 20.6 µM
[15]
  Activity: inactive
[16]
  Activity: 23.3%
[17]
  inhibition: Active
[18]
  Activity: 71%
[19]
  IC50: 14.1 µM
[20]
  IC50: 46 µM
[21]
  Activity: inactive
[22]
  Activity: 51.4%
[23]
  IC50: 15.9 µM
[24]
  inhibition: Dose-dependent effect
[25]
  Activity: 47.9%
[26]
  IC50: 23 µM

## O=[N+]([O-])c1ccc(Nc2ccccc2-c2ccccc2)c2nonc12
[27]
  Ratio: 1.4
[28]
  inhibition: Active
[29]
  inhibition: Active

Source: ChEMBL document CHEMBL3425495, “Perturbation of the c-Myc-Max protein-protein interaction via synthetic α-helix mimetics” (J Med Chem, 2015)
